Bioassay records (PubChem)
TAAR1 ag – agonists of human TAAR1; Q96RJ0; CHO RD-HGA16 TAAR1, Fluo-8 calcium fluorescence; vehicle wells 0%, saturating PEA agonist 100%; hit rate 0.99% among 360,000; AID 624467; activation, % at 3 µM;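 active = activation above the mean activation of all test compounds in the run plus 3 SD, cut at about 38% in these data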
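Benchmarks: low control DMSO, high control PEA (EC100); System: CHO RD-HGA16 cells carrying human TAAR1 plus Gα16; Detection: Fluo-8 fluorescence, 5 s baseline then 140 s kinetic read; Schedule: 17-24 h plating, Fluo-8 75 min 37 °C, 30 min RT; Read-out basis: % activation from peak over basal fluorescence ratio, DMSO-to-PEA scaled.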
CHO parental Ca – counter-screen for OX1R antagonists: effect in parental CHO cells; AID 463079; hit rate 0.63% among 330,000; parental CHO-K1, ATP-induced calcium, Fluo-8 fluorescence; inhibition, % at 5.6 µM;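 active = inhibition above that plate's mean sample inhibition plus 3 SD, cut at about 26% in these data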;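 note: 0% = ATP-challenged DMSO wells and 100% = DMSO wells without ATP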
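Material – parental CHO cells · Reagent – ATP stimulus · Compound – single nominal dose of 5.6 µM per compound · Detection – Fluo-8 fluorescence · Read-out basis – percent inhibition of calcium signal · Controls – ATP-challenged DMSO wells low, unchallenged DMSO wells high · Repeats – no replicates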
OX1R antag-1 – antagonists of human orexin 1 receptor | O43613 | CHO/OX1R cells, Fluo-8 calcium fluorescence, orexin A | hit rate 0.43% among 330,000 | inhibition, % at 5 µM;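 active = inhibition above its plate's threshold, mean inhibition of all tested compounds on the plate plus 3 SD, cut at about 37% in these data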;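 note: 0% = orexin A challenge wells and 100% = SB-334867-A antagonist wells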
Target sequence (O43613 whole entry, looked up): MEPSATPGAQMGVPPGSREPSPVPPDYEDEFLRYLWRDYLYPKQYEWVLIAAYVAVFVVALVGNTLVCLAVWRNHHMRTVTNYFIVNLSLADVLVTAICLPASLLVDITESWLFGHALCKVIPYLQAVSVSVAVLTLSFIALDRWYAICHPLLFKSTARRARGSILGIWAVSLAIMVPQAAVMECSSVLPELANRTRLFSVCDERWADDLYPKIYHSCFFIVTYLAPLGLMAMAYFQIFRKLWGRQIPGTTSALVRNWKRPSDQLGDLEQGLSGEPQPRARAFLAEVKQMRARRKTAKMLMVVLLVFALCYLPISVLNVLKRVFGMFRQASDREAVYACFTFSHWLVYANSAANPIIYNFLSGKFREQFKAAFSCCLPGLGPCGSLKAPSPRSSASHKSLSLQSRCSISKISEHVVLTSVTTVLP
OX1R antag-2 – OX1R (human) antagonism; O43613; OX1R-expressing cells, FRET antagonist read-out; inhibition, % at 6.6 µM; hit rate 1.8% among 330,000; in the data active = inhibition mostly above about 38%, no sharp cut-off; inactive = mostly below about 40%;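 note: 0% = agonist challenge alone and 100% = reference antagonist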
NTR1 ag – activates human neurotensin receptor 1 | hit rate 0.17% among 330,000 | P30989 | activation, % at 20 µM | NTR1-U2OS beta-arrestin-GFP spot imaging, agonist mode | AID 493036;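 active = activation at or above 40% of the spot to cytoplasm intensity ratio, with at least 20 cells analyzed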;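 note: 0% = DMSO without peptide and 100% = 100 nM NTR1 peptide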
Target sequence (P30989 whole entry, looked up): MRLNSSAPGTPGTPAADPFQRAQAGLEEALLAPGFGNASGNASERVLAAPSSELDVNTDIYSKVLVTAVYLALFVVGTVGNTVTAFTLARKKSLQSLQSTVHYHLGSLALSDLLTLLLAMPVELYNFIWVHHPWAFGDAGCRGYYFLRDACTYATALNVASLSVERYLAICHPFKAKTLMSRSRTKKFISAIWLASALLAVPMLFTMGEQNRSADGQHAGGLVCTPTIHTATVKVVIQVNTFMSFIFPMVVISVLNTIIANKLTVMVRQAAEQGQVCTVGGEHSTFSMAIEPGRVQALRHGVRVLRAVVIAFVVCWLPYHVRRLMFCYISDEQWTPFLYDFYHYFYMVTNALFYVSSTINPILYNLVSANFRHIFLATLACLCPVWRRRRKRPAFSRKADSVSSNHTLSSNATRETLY
TAAR1 antagonist – antagonists of human TAAR1. hit rate 1.5% among 360,000. inhibition, % at 3 µM. CHO RD-HGA16 TAAR1, Fluo-8 calcium fluorescence, antagonist. AID 624466;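 active = inhibition above a per-plate cutoff, the mean inhibition of test compounds on that plate plus 3 SD, cut at about 49% in these data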;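 note: 0% = DMSO plus EC80 beta-PEA response and 100% = DMSO alone without agonist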
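test system = CHO RD-HGA16 cells bearing hTAAR1 | replication = singlicate | controls = DMSO-only wells and EC80 β-PEA-stimulated wells | reagent = EC80 β-phenethylamine stimulus | read-out basis = percent inhibition of PEA-evoked calcium signal, max/basal emission ratio | schedule = seeding 17-24 h prior, 75-min 37 °C, 30-min RT dye loading | signal = kinetic Fluo-8 calcium fluorescence measurement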
OX1R Fluo8 conf – OX1R (human) antagonism, confirmed; shares compounds with OX1R antag-1; CHO/OX1R cells, orexin A calcium Fluo-8 fluorescence; inhibition, % at 5 µM; hit rate 38% among 1,100; AID 492963; in the data active = inhibition above about 29%;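 note: 0% = agonist challenge alone and 100% = reference antagonist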
CHO Ca counter – counter-screen: parental CHO calcium response change, triplicate. shares compounds with OX1R antag-1. AID 492965. parental CHO-K1, ATP-induced calcium, Fluo-8 fluorescence. inhibition, % at 5.6 µM. hit rate 9.3% among 1,100;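 active = inhibition above a per-plate limit, the mean inhibition of that plate's test compounds plus 3 SD, cut at about 25% in these data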;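 note: 0% = ATP challenge with DMSO and 100% = DMSO without ATP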
OX1R HTRF conf – OX1R (human) antagonism, HTRF confirmed; shares compounds with OX1R antag-2; OX1R-expressing cells, HTRF antagonist assay; inhibition, % at 6.6 µM; hit rate 49% among 1,800; in the data active = inhibition above about 55%;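 note: CHO cells expressing OX1R stimulated with orexin A at about EC80; 0% = agonist challenge alone and 100% = reference antagonist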
CHO-K1 HTRF cnt – signal in parental CHO-K1 cells, OX1R antagonist counter-screen | shares compounds with OX1R antag-2 | HTRF counterscreen | inhibition, % at 6.6 µM | hit rate 48% among 1,800 | AID 493232; in the data active = inhibition above about 17%;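 note: 0% = agonist challenge with vehicle and 100% = vehicle alone without agonist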
NTR1 ag conf – confirmation of agonists of human NTR1 | shares compounds with NTR1 ag | NTR1-U2OS beta-arrestin-GFP translocation imaging | activation, % at 20 µM | hit rate 38% among 480 | AID 504550;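 active = mean activation at 20 µM of at least 40%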;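 note: 0% = DMSO without peptide and 100% = 100 nM NTR1 peptide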
TAAR1 nonsel count – nonselective antagonist in TAAR1 antagonist counter-screen; inhibition, % at 3 µM; counterscreen cell line, calcium fluorescence, antagonist mode; shares compounds with TAAR1 antagonist; hit rate 77% among 2,400; AID 651780; in the data active = inhibition above about 22%;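 note: CHO-Ga16 host cells stimulated with ATP at an EC80 level; 0% = agonist EC80 plus vehicle and 100% = vehicle without agonist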
TAAR1 ant conf – confirmation of human TAAR1 antagonists; shares compounds with TAAR1 antagonist; TAAR1-expressing cells, fluorescence antagonist read-out; inhibition, % at 3 µM; hit rate 40% among 2,400; AID 651785; in the data active = inhibition above about 49%;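 note: CHO-Ga16 host cells challenged with agonist PEA near its EC80; 0% = agonist at EC80 plus vehicle and 100% = vehicle with no agonist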
Ga16 ag counter – nonselective Ga16 agonism, counter-screen; AID 651953; shares compounds with TAAR1 antagonist; hit rate 18% among 2,400; activation, % at 3 µM; Ga16-expressing cells, calcium fluorescence, agonist counterscreen; in the data active = activation above about 12%;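 note: 0% = vehicle wells and 100% = saturating stimulus response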
TAAR1 ag counter – activates human TAAR1 in antagonist counter-screen | shares compounds with TAAR1 antagonist | hTAAR1 cell line, fluorescence activation, agonist mode | activation, % at 3 µM | hit rate 2% among 2,400 | AID 651955; in the data active = activation above about 37%;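 note: CHO cells stably expressing TAAR1 with calcium dye readout; 0% = DMSO vehicle and 100% = full agonist response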
The depositor's hits bear a star; u = inconclusive; x = no result shown. Most compounds without a hit are left out; they make up all but 4% or so of the library.

SMILES	TAAR1 ag	CHO parental Ca	OX1R antag-1	OX1R antag-2	NTR1 ag	TAAR1 antagonist	OX1R Fluo8 conf	CHO Ca counter	OX1R HTRF conf	CHO-K1 HTRF cnt	TAAR1 nonsel count	TAAR1 ant conf	Ga16 ag counter	TAAR1 ag counter	others
O=C(OCC#CCSc1nnc(-c2cccc3ccccc23)o1)c1cccc2[nH]ccc12	11.0	-10.7	68.3*	66.5*	4.2	51.2*	30.0*	-7.9	88.0*	-0.8	15.8	25.4	2.1	0.4
Cc1cc(C)n(CC(=O)N/N=C/c2ccc3c(c2)OCO3)n1	-0.5	-5.0	4.2	-2.1	-1.7	-1.1	x	x	x	x	x	x	x	x
O=Cc1ccc(Sc2nnc(-c3ccccc3)o2)c([N+](=O)[O-])c1	x	11.4	-1.8	28.5	u	x	x	x	x	x	x	x	x	x	NTR1 ag conf=7.6
COc1cc(Nc2cc(C)n(-c3cc(OC)cc(OC)c3)c(=O)c2)cc(OC)c1	-1.5	x	x	x	x	17.0	x	x	x	x	x	x	x	x
Cc1nn(-c2ccccc2)c(C)c1/C=N/NC(=O)c1cc(-c2ccccc2)n[nH]1	14.8	-23.1	87.4*	97.8*	6.5	38.6	63.7*	-5.3	80.8*	-18.8	x	x	x	x
O=C(N/N=C/c1c[nH]c2ccccc12)c1sc2ccccc2c1Cl	-0.6	-5.5	36.4	89.7*	19.9	15.2	40.5*	3.6	63.4*	9.4	x	x	x	x
CCOc1cc(C(=S)N2CCOCC2)cc(Br)c1OS(=O)(=O)c1ccccc1	2.6	-16.4	28.4	47.4*	3.6	-2.8	51.6*	6.0	62.1*	12.1	x	x	x	x
COC(=O)c1ccc2c(c1)C(C)(C)C(/C=C/c1ccccc1O)=[N+]2C	24.4	20.6	33.5	31.5	49.7*	35.7	56.9*	45.9*	x	x	x	x	x	x	NTR1 ag conf=50.6*
O=C(Nc1ccc(S(=O)(=O)NCc2ccco2)cc1)c1ccc2ccccc2n1	9.5	19.8	30.4	45.0*	11.6	69.7*	36.7*	7.1	65.7*	10.2	38.2*	57.6*	6.4	5.4
O=C(COc1ccccc1[N+](=O)[O-])Nc1ccc(N2CCN(C(=O)c3cccs3)CC2)cc1	22.0	24.9	22.2	34.3	36.5	92.1*	62.2*	35.9*	x	x	49.7*	70.5*	21.6*	21.5
O=C(COC(=O)/C=C/c1cccc(Cl)c1)NC1CC1	3.8	-9.0	-13.8	4.5	-1.2	-13.6	x	x	x	x	x	x	x	x
CC(NS(=O)(=O)c1cccc(Cl)c1)C(=O)Nc1ccc(-c2nc3ccccc3s2)cc1 (stereo not drawn)	24.7	-3.8	33.5	55.2	14.5	64.2*	11.6	-7.8	x	x	36.7*	44.6	12.3*	24.5
COC(=O)C1=C(C)N(Cc2ccccc2C(F)(F)F)C(=NCc2ccc3c(c2)OCO3)NC1c1cccc(C(F)(F)F)c1 (stereo not drawn)	4.9	x	x	x	x	-0.4	x	x	x	x	x	x	x	x
Cc1cc(OCC(=O)N(C)C2CCCCC2)cc(C)c1Cl	18.2	8.7	25.6	37.4	2.5	-28.7	14.4	-5.0	x	x	x	x	x	x
COc1cccc(C(=O)Nc2cccc(-c3nnc(-c4ccccc4)o3)c2)c1	9.2	1.6	43.8	14.5	15.2	74.0*	-0.1	-13.2	x	x	22.6*	55.9*	7.1	9.8
COc1ccccc1NS(=O)(=O)c1ccc2oc(SC(C)C(=O)N3CCNC3=O)nc2c1 (stereo not drawn)	23.0	-9.8	35.6	32.5*	6.8	74.4*	31.3*	-0.6	61.6*	-10.4	40.3*	51.5*	15.7*	15.7
COC(=O)C1=C(C)N(C)C(=NCc2ccccc2C(F)(F)F)NC1c1ccc(C(F)(F)F)cc1 (stereo not drawn)	18.5	x	x	x	x	24.4	x	x	x	x	x	x	x	x
CCOC(=O)CC1(Cc2ccccc2)Oc2ccccc2O1	0.7	x	x	x	x	-42.2	x	x	x	x	x	x	x	x
NC(=O)c1ccsc1NC(=O)COC(=O)/C=C/c1ccccc1[N+](=O)[O-]	21.1	-3.3	56.5*	24.4	7.3	77.8*	24.6	-8.1	x	x	38.1*	59.5*	14.0*	21.6
CCOc1ccc(N(CC(=O)NCCc2ccccc2)C(=O)CCC(=O)Nc2cc(C)ccn2)cc1	3.6	-26.5	-44.1	12.5	-1.0	-21.2	x	x	x	x	x	x	x	x
Nc1[nH]c(C(=O)c2ccccc2)c(-c2cccc3ccccc23)c1C(=O)NCc1ccc(F)c(F)c1	1.8	x	x	x	x	-19.5	x	x	x	x	x	x	x	x
Cc1ccc(OC(F)F)c(NC(=O)Nc2cccc(C(F)(F)F)c2)c1	x	0.7	36.0	45.7*	42.7*	x	-14.2	14.6	22.6	0.6	x	x	x	x	NTR1 ag conf=14.3
C[C@@H]1ON(C)[C@H]2C[C@H]3c4cc(-c5cc6ccccc6o5)ccc4CCN3C[C@@H]12	1.7	x	x	x	x	-18.8	x	x	x	x	x	x	x	x
CCOC(=O)C1=C(COC(=O)/C=C/c2cccc(OC)c2)NC(=O)NC1C (stereo not drawn)	17.1	-16.7	24.7	72.7*	0.4	66.9*	31.1*	-4.8	48.9	-0.5	22.5*	52.8*	9.2	14.2
C=CCn1c(CCCOc2ccc(Cl)cc2Cl)nnc1SCC(=O)Nc1nccs1	25.6	4.7	36.0	43.3	3.2	49.1*	22.8	8.3	x	x	32.4*	40.7	7.0	12.4
C[C@H](O)[C@@H]1C(=O)N2CCc3c([nH]c4cccc(-c5ccccc5)c34)[C@@H]2C[C@@H]1N(C)C(=O)NC1CCCCC1	-0.6	x	x	x	x	13.3	x	x	x	x	x	x	x	x
CN(C)CCCN1CC(=O)N2CCc3ccc(Br)cc3C2CC1=O (stereo not drawn)	0.6	x	x	x	x	-20.4	x	x	x	x	x	x	x	x
c1ccc2c(c1)OCC(CNCC1COc3ccccc3O1)O2 (stereo not drawn)	4.7	-14.9	-25.4	9.4	-0.6	1.0	x	x	x	x	x	x	x	x
